Columns and labels:
[1] = system: Rattus norvegicus; assay: Hyperglycemic activity and change in blood glucose concentration was reported 4 hours after administration (100 mg/Kg perorally); assay type: functional
Summary of the method: (§1)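 Overnight-fasted rats dosed orally at 100 mg/kg as a suspension in 1% tragacanth in distilled water. Tail capillary blood sampled at 0, 2 and 4 h after dosing. Serum glucose measured by spectrophotometry of enzymatically produced NADH2. Change is expressed relative to time zero as mean ± SEM of four animals; plus means a rise, minus a fall; p<0.05 marks significance.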

[2] = system: Rattus norvegicus; assay: Hyperglycemic activity and change in blood glucose concentration was reported 2 hours after administration of 100 mg/Kg perorally.; assay type: functional; summary of the method: as §1
[3] = Partition coefficient (logP); assay type: physicochemical; conditions: octanol/water
Summary of the method: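 Partition coefficient calculated as P = C(octanol)/C(H2O), using the method of Fujita et al.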

[4] = system: Rattus norvegicus; assay: Hyperglycemic activity and change in blood glucose concentration was reported 2 hours after administration of 100 mg/Kg perorally; assay type: functional; summary of the method: as §1
[5] = system: Rattus norvegicus; assay: Hyperglycemic activity and change in blood glucose concentration was reported 4 hours after administration of 100 mg/Kg perorally; assay type: functional; summary of the method: as §1

| SMILES | logP [3] | Change [1] [%] | Change [2] [%] | Change [4] [%] | Change [5] [%] |
| --- | --- | --- | --- | --- | --- |
| O=C(NN1CCC=CC1=O)c1ccccc1 | 1.17 | 4 | 1 | – | – |
| COC(=O)CCC1=CCCN(NC(=O)c2ccccc2)C1 | 0.74 | 6 | -2 | – | – |
| CCCNC(=O)NS(=O)(=O)c1ccc(Cl)cc1 [CHLORPROPAMIDE] | – | -38 | – | -42 | – |
| COC(=O)CCC1=CCN(NC(=O)c2ccccc2)CC1 | 0.949 | -9 | -9 | – | – |
| COCCCC1=CCN(NC(=O)c2ccccc2)CC1 | 1.49 | -9 | 1 | – | – |
| CC(=O)OCCCC1=CCCN(NC(=O)c2ccccc2)C1 | 1.49 | 7 | -8 | – | – |
| O=C(NN1CC=C(CCCO)CC1)c1ccccc1 | 1.22 | -6 | 4 | – | – |
| CC1CC=CCN1NC(=O)c1ccccc1 (stereo unspecified) | 0.699 | 16 | 12 | – | – |
| COCCCC1=CCCN(NC(=O)c2ccccc2)C1 | 0.908 | -11 | -10 | – | – |
| C=C1C=CCN(NC(=O)c2ccccc2)C1 | 1.37 | 4 | – | 5 | – |
| O=C(O)CCC1=CCN(NC(=O)c2ccccc2)CC1 | 1 | 7 | -4 | – | – |
| CC(=O)OCCCC1=CCN(NC(=O)c2ccccc2)CC1 | 1.52 | 3 | 2 | – | – |
| O=C(O)CCC1=CCCN(NC(=O)c2ccccc2)C1 | 1.18 | -4 | -14 | – | – |
| O=C(NN1CC=CCC1)c1ccccc1 | – | 50 | 78 | – | – |

Now from value to compound, other results behind:

| logP [3] | SMILES | Change [1] [%] | Change [2] [%] | Change [4] [%] | Change [5] [%] |
| --- | --- | --- | --- | --- | --- |
| 0.643 | O=C(NN1CC=C(CO)CC1)c1ccccc1 | -14 | -10 | – | – |
| 1.35 | CC1=C(C)CN(NC(=O)c2ccccc2)CC1 | 20 | 27 | – | – |
| 1.37 | CC1=CCCN(NC(=O)c2ccccc2)C1 | 116 | 124 | – | – |
| 1.12 | O=C(NN1CCC=C(CCCO)C1)c1ccccc1 | -6 | -2 | – | – |
| 1.27 | O=C(NN1CCC=C(F)C1)c1ccccc1 | 42 | 64 | – | – |
| 0.38 | CC(=O)C1=CCN(NC(=O)c2ccccc2)CC1 | -19 | -12 | – | – |
| -0.0969 | CC(=O)C1=CCCN(NC(=O)c2ccccc2)C1 | -17 | -5 | – | – |
| 1.62 | COC1=CCCN(NC(=O)c2ccccc2)C1 | -9 | – | -7 | – |
| 0.0414 | CC(O)C1=CCN(NC(=O)c2ccccc2)CC1 (stereo unspecified) | -5 | -10 | – | – |
| 0.447 | CC(O)C1=CCCN(NC(=O)c2ccccc2)C1 (stereo unspecified) | -16 | -8 | – | – |
| 1.16 | COC1=CCN(NC(=O)c2ccccc2)CC1 | – | – | 5 | 7 |
| 1.2 | CC1=CCN(NC(=O)c2ccccc2)CC1 | 43 | 48 | – | – |
